Compound activity deposited in PubChem by several laboratories.
In the library only some 5.4% were active in any assay of this set; here they are far more common.
tolC growth inh – growth inhibitors of E. coli tolC mutant, primary screen, strain BW25113 ΔtolC::kan, 384-well. OD615. growth inhibition, % at 10 µM (by protocol). 65,000 tested, 2.2% active. AID 573, 2007;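 active = growth inhibition at or above a cutoff equal to the mean over every tested compound plus 3 SD, cut at about 60% in these data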;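 note: growth measured after 20 h incubation at 37 °C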
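Test system: E. coli BW25113 ΔtolC::kan bacteria; incubation: 37 °C, 20 h exposure; medium: LB broth supplemented with 50 µg/mL kanamycin; read-out basis: percent growth inhibition; signal: A615 absorbance measurement; compound: 10 µM final, single dose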
Ecoli WT expand – growth inhibitors of wild-type E. coli, primary screen, strain BW25113, expanded library, OD600 | growth inhibition, % at 100 µM | OD600 absorbance | 98,000 tested, 0.15% active | AID 710, 2007;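 active = growth inhibition above about 50% at one test dose, limit read from the data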;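 note: growth measured after 20 h incubation at 37 °C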
HePTP inh – inhibitors of human HePTP phosphatase, primary screen, biochemical, absorbance, leukemia target; recombinant HePTP phosphatase activity, OD absorbance; 110,000 tested, 0.64% active; Tyrosine-protein phosphatase non-receptor type 7 (Homo sapiens), P35236; inhibition, % at 20 µM; in the data active = inhibition above about 50%;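 note: plate controls were vehicle for no effect and reference inhibitor for full effect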
PostGolgi yeast – phenotypic screen on post-Golgi transport, primary screen | 98,000 tested, 0.9% active | post-Golgi transport phenotypic cell assay | inhibition, % at 10 µM;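 note: yeast cells grown in 1536-well plates; yeast grown about 18 h at 30C before absorbance read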
PostGolgi ctrl – growth inhibition of yeast control strain, primary screen, counter-screen for post-Golgi transport modulator project | efflux-deficient yeast background strain, growth absorbance A615, 16 h | inhibition, % at 10 µM | 98,000 tested, 5% active | AID 738, 2007
PLAP act – PLAP enzyme activators, biochemical, luminescence, HTS. Alkaline phosphatase, placental type (Homo sapiens), P05187. purified PLAP enzyme, luminescent substrate read-out; stronger effect = higher value. activation fold at 20 µM. 96,000 tested, 1.2% active; in the data active = activation fold above about 2
Target sequence (P05187 whole entry, looked up): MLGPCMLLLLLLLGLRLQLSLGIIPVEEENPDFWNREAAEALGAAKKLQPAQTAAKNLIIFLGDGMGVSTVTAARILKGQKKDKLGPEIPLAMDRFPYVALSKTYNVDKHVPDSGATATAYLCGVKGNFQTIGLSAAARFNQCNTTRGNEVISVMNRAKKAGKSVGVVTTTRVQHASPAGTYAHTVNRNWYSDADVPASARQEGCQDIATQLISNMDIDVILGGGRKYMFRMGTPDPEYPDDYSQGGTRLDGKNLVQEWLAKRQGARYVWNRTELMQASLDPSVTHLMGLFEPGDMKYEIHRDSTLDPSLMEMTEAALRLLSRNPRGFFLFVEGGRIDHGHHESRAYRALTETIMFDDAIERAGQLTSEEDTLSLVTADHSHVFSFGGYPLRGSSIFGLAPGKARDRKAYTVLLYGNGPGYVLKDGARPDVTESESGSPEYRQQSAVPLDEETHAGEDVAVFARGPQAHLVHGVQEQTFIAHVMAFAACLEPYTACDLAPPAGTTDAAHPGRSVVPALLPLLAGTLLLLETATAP
* marks the source's active call; other numbers are inactive results; x = not tested or not shown. Cut-off read from the data, not from the text of the source, unless noted: active = inhibition above about 30%; inactive = the rest.

SMILES	tolC growth inh	Ecoli WT expand	HePTP inh	PostGolgi yeast	PostGolgi ctrl	PLAP act
CCCCCCCCCOC(=O)C[n+]1csc(CCO)c1C	x	9.0	x	14.5	63.9*	0.7
Cc1ccc(-n2c(C)cc(C3N=C(N)Nc4nc5ccccc5n43)c2C)c(C)c1 (stereo not drawn)	100.0*	-21.0	4.6	0.6	45.9*	5.4
Cc1ccc2nc(SCC(=O)c3cc(C)n(C)c3C)[nH]c2c1	x	-6.0	x	1.4	32.9*	1.1
COC(=O)CN1C(=O)Nc2ccc(Br)cc2C1c1ccccc1Cl (stereo not drawn)	x	-2.0	-5.0	-9.3	33.4*	1.6
COc1ccc(-c2noc(CN3CCC(Cc4ccccc4)CC3)n2)cc1	67.4*	x	-5.8	x	x	1.3
CCOc1cc(OCC)cc(C(=O)Nc2cc(C)ccc2C)c1	x	x	-2.0	x	x	x
CCCOc1ccc(C(=O)N2CCN(c3ccc(NC(=O)CC)cc3Cl)CC2)cc1	63.4*	-12.0	1.0	9.2	13.1	1.3
O=C(Nc1ccc(Cl)c(C(F)(F)F)c1)c1ccc(Br)cc1	x	x	-4.0	x	x	x
Cc1ccc(C(=O)Nc2ccc(-c3nc4cc5ccccc5cc4[nH]3)cc2)cc1[N+](=O)[O-]	x	x	56.3*	x	x	x
CCCCC(=O)Nc1cccc2c1C(=O)N(c1ccccc1)C2=O	6.2	2.0	3.3	3.0	12.2	1
Cc1ccc(-c2nn(-c3ccccc3)cc2C2SCC(=O)N2Cc2ccccc2)o1 (stereo not drawn)	42.5	-23.0	0.9	1.7	58.3*	1.4
COc1ccccc1C1SCCN1S(=O)(=O)c1ccc2ccccc2c1 (stereo not drawn)	x	x	-12.4	x	x	x
CCN(C(=O)CCc1nc(-c2ccc(OC)cc2)no1)c1cc(OC)ccc1OC	37.5	-21.0	1.1	2.5	7.6	2*
O=S(=O)(NCc1ccc(F)cc1)c1ccccc1	x	x	7.6	x	x	x
O=C(COC(=O)C12CC3CC(CC(C3)C1)C2)NC12CC3CC(CC(C3)C1)C2	x	-3.0	x	13.4	33.0*	1.1
Nn1cnn(Cc2ccccc2)c1=S	-15.7	0.0	8.2	-1.8	19.4	1
O=C(Cn1c(=O)n(Cc2ccc3c(c2)OCO3)c(=O)c2ccccc21)N1CCCc2ccccc21	12.6	-22.0	0.0	8.8	49.9*	x
CC1=CC(C)C(COC(=O)Nc2ccccc2)C(C)C1 (stereo not drawn)	x	x	-6.0	x	x	x
COc1cc2c3nnc(-c4ccc(F)cc4)c-3cn(Cc3cccc(C)c3)c2cc1OC	x	-7.0	x	8.4	-1.9	1.3
CC1(C)CC(=O)c2cc(C(=O)NCCO)c(=O)n(-c3ccccc3)c2C1	x	x	4.5	x	x	x
CCOC(=O)C1=C(C)NC(=O)C(C(N)=O)C1c1ccccc1 (stereo not drawn)	-12.9	1.0	-0.7	1.8	33.4*	0.9
O=C(COc1ccc(Br)cc1)Nc1ccc2oc(-c3ccccc3F)nc2c1	x	x	4.6	x	x	x
COc1ccc(N2C(=O)CC(Sc3nc(C)c4ccccc4n3)C2=O)cc1 (stereo not drawn)	x	x	-1.9	x	x	x
O=C1CC(c2ccco2)CC2=C1C1c3ccccc3C(=O)N1c1ccccc1N2 (stereo not drawn)	88.8*	-1.0	-4.3	3.4	22.1	1.1
O=C(NCc1ccco1)c1cc(-c2ccco2)nc2ccccc12	x	x	103.3*	x	x	x
SMILES	tolC growth inh	Ecoli WT expand	HePTP inh	PostGolgi yeast	PostGolgi ctrl	PLAP act
CCOC(=O)c1cccc(NC(=O)CCS(=O)(=O)c2cccc3nsnc23)c1	20.3	6.0	5.7	-0.3	5.2	1
CCOC(=O)c1sc(NC(=O)c2cc3n(n2)C(C(F)(F)F)CC(c2ccc4c(c2)OCO4)N3)c(C(=O)OCC)c1C (stereo not drawn)	x	x	5.1	x	x	x
COc1cc(/C=C2\SC(=NCc3ccccc3)N(Cc3ccccc3)C2=O)cc(Br)c1O	x	x	6.6	x	x	x
CCCCN(CCCNC(=O)c1ccc2nc(N3CCOCC3)sc2c1)Cc1ccccc1	x	0.0	x	1.6	-3.2	2.2*
COc1ccccc1OCC(=O)NC1CCS(=O)(=O)C1 (stereo not drawn)	x	x	2.8	x	x	x
CNc1cc(CSC)nc(SCc2ccc(Cl)c(Cl)c2)n1	x	-3.0	x	27.4	35.0*	1
CC(C)(C)c1ccc(OCC(O)CN2CCN(c3ccccc3)CC2)cc1 (stereo not drawn)	x	x	4.1	x	x	x
